≈ marks a conversion by molar mass, not a printed value.
Legend:
Assay type in all cases: functional
[1] = system: Staphylococcus aureus; assay: Antibacterial activity against methicillin-sensitive Staphylococcus aureus 8325-4 assessed as growth inhibition after 24 hrs by CLSI broth microdilution method; conditions: 8325-4, 24 h
Procedure, shortened: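 MSSA strain 8325-4; log-phase inoculum at 10⁵ CFU/mL. 2-fold serial dilutions, 64 to 0.031 µg/mL, in cation-adjusted Mueller-Hinton broth. Aerobic incubation, 24 h, 37 °C. Growth read as OD₆₀₀. MIC is the lowest concentration giving ≥90% growth inhibition.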

[2] = system: Enterococcus faecalis; assay: Antibacterial activity against vancomycin-resistant Enterococcus faecalis ATCC 51575 assessed as growth inhibition after 24 hrs by CLSI broth microdilution method; conditions: ATCC 51575, 24 h
Procedure, shortened: (§1)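 Run per CLSI broth microdilution. Log-phase E. faecalis at 10⁵ CFU/mL in brain-heart infusion broth with 2-fold serial dilutions (64 to 0.031 µg/mL), incubated aerobically 24 h at 37 °C. Growth is measured by OD₆₀₀, and MIC is the lowest concentration inhibiting growth by ≥90%.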

[3] = system: Enterococcus faecalis; assay: Antibacterial activity against vancomycin-sensitive Enterococcus faecalis ATCC 19433 assessed as growth inhibition after 24 hrs by CLSI broth microdilution method; conditions: ATCC 19433, 24 h; procedure, shortened: as §1
[4] = system: Staphylococcus aureus; assay: Antibacterial activity against methicillin-resistant Staphylococcus aureus ATCC 33591 assessed as growth inhibition after 24 hrs by CLSI broth microdilution method; conditions: ATCC 33591, 24 h
Procedure, shortened: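 CLSI broth microdilution. Log-phase bacteria at 10⁵ CFU/mL are added to 2-fold serial dilutions from 64 to 0.031 µg/mL in cation-adjusted Mueller-Hinton broth with 2% NaCl. Plates are incubated aerobically for 24 h at 37 °C and growth is read as OD₆₀₀. MIC is the lowest concentration giving ≥90% growth inhibition.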

SMILES | MIC [1] [µg/mL] | MIC [2] [µg/mL] | MIC [3] [µg/mL] | MIC [4] [µg/mL]
COc1ccc2c(c[n+](C)c3c4cc5c(cc4ccc23)OCO5)c1OC [CHELERYTHRINE] | 4 | 32 | 32 | 4
CC(C)(C)c1ccc(-c2ccc(CN=C(N)N)c3ccccc23)cc1 | 2 (≈ 6.03 µM) | 2 (≈ 6.03 µM) | 2 (≈ 6.03 µM) | 2 (≈ 6.03 µM)
CC(C)(C)c1ccc(-c2ccc(CN)c3ccccc23)cc1 | 4 (≈ 13.8 µM) | 8 (≈ 27.6 µM) | 8 (≈ 27.6 µM) | 8 (≈ 27.6 µM)
CN(C)[C@@H]1C(O)=C(C(N)=O)C(=O)[C@@]2(O)C(O)=C3C(=O)c4c(O)cccc4[C@@](C)(O)[C@H]3C[C@@H]12 [TETRACYCLINE] | 0.06 (≈ 0.135 µM) | > 64 | 0.5 (≈ 1.13 µM) | 64 (≈ 144 µM)
CC[C@H]1OC(=O)[C@H](C)[C@@H](O[C@H]2C[C@@](C)(OC)[C@@H](O)[C@H](C)O2)[C@H](C)[C@@H](O[C@@H]2O[C@H](C)C[C@H](N(C)C)[C@H]2O)[C@](C)(O)C[C@@H](C)C(=O)[C@H](C)[C@@H](O)[C@]1(C)O [ERYTHROMYCIN] | 0.13 (≈ 0.177 µM) | > 64 | 1 (≈ 1.36 µM) | > 64
COc1cc(C(F)(F)F)ccc1-c1cccc2c(CCN=C(N)N)cccc12 | 2 (≈ 5.16 µM) | 4 (≈ 10.3 µM) | 4 (≈ 10.3 µM) | 8 (≈ 20.7 µM)
CC(C)(C)c1ccc(-c2cccc3c(CC(=N)N)cccc23)cc1 | 4 (≈ 12.6 µM) | 8 (≈ 25.3 µM) | 4 (≈ 12.6 µM) | 4 (≈ 12.6 µM)
NC(N)=NCc1cccc2c(-c3ccc(Br)cc3)cccc12 | 2 (≈ 5.65 µM) | 8 (≈ 22.6 µM) | 8 (≈ 22.6 µM) | 8 (≈ 22.6 µM)
CC(C)(C)c1ccc(-c2ccc(CCN)c3ccccc23)cc1 | 4 (≈ 13.2 µM) | 4 (≈ 13.2 µM) | 4 (≈ 13.2 µM) | 4 (≈ 13.2 µM)
CC(C)(C)c1ccc(-c2ccc(CCN=C(N)N)c3ccccc23)cc1 | 2 (≈ 5.79 µM) | 4 (≈ 11.6 µM) | 2 (≈ 5.79 µM) | 4 (≈ 11.6 µM)
NC(N)=NCc1cccc2c(-c3ccc(C(F)(F)F)cc3)cccc12 | 2 (≈ 5.82 µM) | 16 (≈ 46.6 µM) | 8 (≈ 23.3 µM) | 8 (≈ 23.3 µM)
NC(N)=NCCc1cccc2c(-c3ccc(C(F)(F)F)cc3)cccc12 | 1 (≈ 2.8 µM) | 4 (≈ 11.2 µM) | 4 (≈ 11.2 µM) | 4 (≈ 11.2 µM)
CCC[C@@H]1C[C@@H](C(=O)N[C@@H]([C@H]2O[C@H](SC)[C@H](O)[C@@H](O)[C@H]2O)[C@H](C)Cl)N(C)C1 [CLINDAMYCIN] | 0.03 (≈ 0.0706 µM) | > 64 | 2 (≈ 4.71 µM) | > 64

From ChEMBL document CHEMBL2311247, “Antimicrobial activity of various 4- and 5-substituted 1-phenylnaphthalenes” (2013)
